Columns and labels:
[1] = system: HRECs; assay: Matrigel based tube formation assay; type: cell-based, human; settings: HRECs on Matrigel, 8 hours, different concentrations
Procedure, shortened: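 HRECs (passage 5–8) in EGM-2 were seeded at 15,000 cells per well onto Matrigel-coated wells, with DMSO vehicle or a range of test compound concentrations. A known antiangiogenic homoisoflavonoid served as positive control. After 8 h, wells were imaged and tube length was quantified by image analysis. Mean ± SEM, n=3–6 wells, duplicate experiments; one-way ANOVA with Dunnett's post hoc test vs DMSO.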

[2] = system: HRECs (human retinal microvascular endothelial cells); settings: read-out: GI50 (HREC); as reported; cited from earlier work
[3] = system: HUVECs (human umbilical vein endothelial cells); settings: read-out: GI50 (HUVEC); as reported; cited from earlier work
[4] = system: 92–1 uveal melanoma cells; settings: read-out: GI50 (92–1); as reported; cited from earlier work
[5] = system: Y79 retinoblastoma cells; settings: read-out: GI50 (Y79); as reported; cited from earlier work

Row | Compound | ability of HRECs to form tubes (tubule length compared to DMSO control) [1] | GI50 [2] | GI50 [3] | GI50 [4] | GI50 [5]
1 | CCOc1ccc(C(=O)/C=C/c2ccc(OC)c(OC)c2)c(O)c1C [Compound 50, (E)-3-(3,4-dimethoxylphenyl)-1-(4-ethoxy-2-hydroxy-3-methyl-phenyl)prop-2-en-1-one] | effective |  |  |  | 
2 | COc1ccc(CC2COc3cc(O)c(OC)c(O)c3C2=O)cc1O (stereo not shown) [cremastranone] |  | 0.22 µM | 0.38 µM | 48 µM | 9.8 µM
3 | COc1ccc(C[C@@H]2COc3cc(OC)c(OC)c(OC)c3C2=O)cc1O [Compound 45, 5,6,7-trimethoxy-3(R)-(3ʹhydroxy-4ʹ-methoxybenzyl)-4-chromanone] | effective |  |  |  | 
4 | COc1ccc(/C=C2\COc3cc(OC)c(OC)c(O)c3C2=O)cc1O [Compound 48, (E)-5-hydroxy-6,7-trimethoxy-3-(3ʹhydroxy-4ʹ-methoxybenzylidene)-4-chromanone] | effective |  |  |  | 

Reference: publication PMC6771261 (Journal of natural products, 2019)
